Bioassay records deposited in PubChem by several laboratories.
In the library only some 3% were active in any assay of this set; here they are far more common.
SR-BI HDL uptake – inhibitors of SR-BI mediated HDL lipid uptake, primary screen, ldlA[mSR-BI] cells, fluorescence, single point; inhibition, % at 12.5 µM; ldlA[mSR-BI] CHO cells, DiI-HDL uptake fluorescence, 3 h; 320,000 compounds, 0.96% hits;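 active = mean replicate inhibition of at least 70% and a set share of replicates each scoring 70 or more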;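 also: 0% = median of neutral control wells and 100% = median of positive control wells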
Target sequence (Q61009 whole entry, looked up): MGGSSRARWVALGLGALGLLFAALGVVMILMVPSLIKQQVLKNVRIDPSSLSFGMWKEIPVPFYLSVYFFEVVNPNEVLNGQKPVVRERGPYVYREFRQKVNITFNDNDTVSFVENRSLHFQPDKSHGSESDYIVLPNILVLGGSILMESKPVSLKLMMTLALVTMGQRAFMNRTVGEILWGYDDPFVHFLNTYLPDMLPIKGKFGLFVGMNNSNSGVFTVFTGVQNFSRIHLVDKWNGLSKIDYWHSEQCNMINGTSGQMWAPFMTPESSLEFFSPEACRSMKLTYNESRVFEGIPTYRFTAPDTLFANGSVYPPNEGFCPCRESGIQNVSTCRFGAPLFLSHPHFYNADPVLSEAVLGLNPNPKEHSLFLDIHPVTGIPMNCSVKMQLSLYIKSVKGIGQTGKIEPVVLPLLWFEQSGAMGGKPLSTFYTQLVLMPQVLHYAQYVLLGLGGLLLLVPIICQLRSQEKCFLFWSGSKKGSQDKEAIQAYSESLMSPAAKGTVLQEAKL
ANO1 block – TMEM16A chloride channel inhibitors, primary screen, cell-based, HTS; 310,000 compounds, 1.2% hits; AID 588511, 2011; normalized B-score (activity score, 25-100; higher = stronger inhibition) at 10 µM; HEK293 TMEM16A/YFP iodide influx fluorescence, ionomycin;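 active = ratio plate-corrected score three or more library SD toward inhibition, starting fluorescence score within five deviations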;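 also: score derived from kinetic fluorescence span divided by baseline fluorescence per well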
DNA FID counter – compounds displacing fluorescent DNA intercalator, primary screen, artefact control for HCV NS3 helicase inhibitor project, biochemical, FID fluorescence. DNA fluorescent intercalator displacement. inhibition, % at 7.9 µM. 290,000 compounds, 0.17% hits. AID 1845, 2009; in the data active = inhibition above about 37%;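 also: 0% = vehicle and 100% = reference compound; higher means more ethidium bromide displaced from hairpin DNA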
ANO1 activ – TMEM16A chloride channel activators or potentiators, primary screen, cell-based, HTS; Anoctamin-1 (Mus musculus), Q8BHY3; HEK293 TMEM16A/YFP-H148Q/I152L, iodide quench fluorescence; stronger effect = lower value; B-score at 10 µM; 340,000 compounds, 0.3% hits; AID 623877, 2012;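 active = fluorescence-ratio B-score plate-corrected deviation score at least 3 library SD below zero, with starting fluorescence score within 5 deviations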;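 also: channel opened by trigger with iodide after compound preincubation; score built on the fluorescence ratio of max minus min over baseline; more negative score means more quench and so TMEM16A activation or potentiation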
SR-BI uptake up – activators of SR-BI mediated DiI-HDL uptake, primary screen, ldlA[mSR-BI] CHO cells, DiI fluorescence. 3 h; 100 = double the neutral-control signal. activation, % at 12.5 µM. 320,000 compounds, 0.096% hits. AID 504775, 2011;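 active = mean replicate activation of at least 60% and every replicate at or above 60%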;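 also: 0% = median plate neutral-control signal and 100% = twice that signal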
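Test system: SR-BI-overexpressing, LDLR-lacking CHO cells; Also added: labelled HDL, 10 µg/mL; Measured by: bottom-read cell fluorescence after medium removal, ex 550/em 595 nm; Timing: 3 h uptake period with compound, 37 °C; Buffer or medium: F12, 0.5% BSA, 25 mM HEPES; Doses: single compound concentration, delivered by pin transfer.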
Kir21 block – inhibitors of mouse Kir2.1 inward-rectifier potassium channel. AID 1672, 2009. HEK293-Kir2.1, FluxOR thallium flux fluorescence; stronger effect = lower value. 310,000 compounds, 0.85% hits. Inward rectifier potassium channel 2 (Mus musculus), P35561. B-score at 10 µM;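 active = fluorescence ratio B-score at or below minus 3 SD of library scores, with starting-brightness B-score within 2 SD, cut at about -4.2 in these data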;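 also: channel flux triggered by added potassium and thallium sulfate stimulus; B-score of peak minus minimum fluorescence over baseline after thallium stimulus; more negative B-score means stronger Kir2.1 block with less thallium influx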
Active calls of the source: *; i = inactive; · = not tested or not shown.

SMILES	SR-BI HDL uptake	ANO1 block	DNA FID counter	ANO1 activ	SR-BI uptake up	Kir21 block
O=C(NCCCN1CCOCC1)C1CCN(S(=O)(=O)c2cccc(Cl)c2Cl)CC1	-26	i	·	i	26	-0.03
CCn1cnc2cc(NCc3ccc(OC)cc3)ccc21	-9	i	-3	i	9	1.4
Cn1nnnc1SCC(=O)N1CCN(S(=O)(=O)c2ccc(Cl)cc2)CC1	-1	i	-7	i	1	0.56
Cc1noc(C)c1S(=O)(=O)Nc1ccc2c(c1)C(=O)N([C@H](C)CO)C[C@H](C)[C@@H](CN(C)Cc1ccc(C(=O)O)cc1)O2	-36	·	·	i	36	·
C=CCCC(=O)Nc1nc(C)c(-c2csc(Nc3ccc(Cl)cc3Cl)n2)s1	70	i	-5	i	-70	0.54
COc1cc(C=C(c2nc3ccccc3s2)c2nc3ccccc3s2)ccc1O	34	i	-24	-6.7*	-34	-0.38
CN(Cc1ccccc1)CC(O)COc1ccc(CNCc2ccc(Cl)s2)cc1 (stereo unspecified)	-17	i	36	i	17	-12*
COc1ccc(Nc2cc(C(=O)N3CCc4ccccc4C3)c3ccccc3n2)c(OC)c1	78*	i	-16	i	-78	1.3
CCOc1ccc(CCNC(=O)CSCc2ccc(C)cc2)cc1OCC	32	i	-34	i	-32	-6*
CN(Cc1ccccc1)C(=O)CSc1nc2ccccc2c(=O)n1Cc1ccco1	0	i	-16	i	0	-1.9
Cc1cc2c(cc1S(=O)(=O)NCCc1ccccc1)NC(=O)CO2	4	i	·	i	-4	-3
CC(=O)c1cccc(NC(=O)c2cc(S(=O)(=O)N3CCOCC3)cs2)c1	78*	i	-12	i	-78	1.6
CCc1nc(SCc2nc3ccccc3[nH]2)c2oc3ccccc3c2n1	-6	25*	-5	i	6	0.56
COc1ccc(N/C=C/C(=O)c2ccc(C)cc2)c([N+](=O)[O-])c1	13	i	2	-7.2*	-13	0.25
CCOc1cc(CNCc2ccncc2)cc(Br)c1OCc1ccc(F)cc1	1	100*	12	i	-1	-13*
COc1ccc(-n2nc(C(=O)NCC(=O)Nc3cccc(Cl)c3)c3ccccc3c2=O)cc1OC	·	25*	-17	i	·	-1.6
CCOc1ccc(NC(=O)CSc2nnc(C3CC3)n2C2CC2)cc1	13	·	·	i	-13	·
CCCCSc1nc(C)cc(SCC(=O)N/N=C/c2cccc(OC)c2O)n1	17	100*	-30	i	-17	-0.66
O=c1oc2c(-c3ccc([N+](=O)[O-])cc3)cc(O)cc2s1	77*	i	15	i	-77	0.49
COc1cc2c(cc1Cl)/C(=C\CCN(C)C)c1ccccc1S2	-16	i	17	i	16	-11*
O=C(Nc1c2ccccc2nc2ccccc12)C(Cl)(Cl)Cl	5	i	38*	i	-5	-0.34
COc1ccc(N(Cc2cc3ccccc3[nH]c2=O)S(=O)(=O)c2ccc(C)cc2)cc1	-9	i	-32	i	10	0
Cc1csc(N(C(=O)Cc2ccccc2F)c2ccccc2)n1	-34	i	-6	i	34	-1.6
COCCn1c(=NC(=O)CCS(=O)(=O)c2ccccc2)sc2cc(C)ccc21	1	i	-25	i	-1	-1
O=C(CCCN1C(=O)/C(=C\c2ccccc2)SC1=S)Nc1ccc(C(=O)O)cc1	-7	i	-17	i	7	2.9
